For 8 compounds, IC50 results are on record in ChEMBL document CHEMBL1156669, “Aldehyde dehydrogenase inhibitors: alpha,beta-acetylenic N-substituted aminothiolesters are reversible growth inhibitors of normal epithelial but irreversible apoptogens for cancer epithelial cells from human prostate in culture” (Eur J Med Chem, 2008).

The term IC50 denotes the concentration at which inhibition is half-maximal.

The test system of test [1] is DU-145. The test is described as follows: Growth inhibition of human DU145 cells administered after 3 days. The settings on record: DU-145, 72 h. In kind it is functional, cell-based. An outline of the steps: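 DU145 in RPMI 1640 with 10% FCS; 1 × 10⁵ cells per well in 24-well plates, compound added 4 h after seeding. After 3 days the adherent sheet was washed twice with PBS and harvested in 0.14 M NaOH, and protein content measured. IC50 is the mean of three experiments.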

Test [2] can be described thus: Growth inhibition of HPEN cells administered after 3 days. The settings on record: Homo sapiens, 72 h. In kind it is cell-based. An outline of the steps:
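HPENC in PrEGM with supplement and 10% FCS; 1 × 10⁵ cells per well in 24-well plates, compound added 4 h after seeding once adhered. After 3 days, growth read as protein content. IC50 is the mean of three experiments.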

As for `CSC(=O)C#CC(C)(C)N1CCc2ccccc21`, the midpoint of inhibition in test [1], the IC50, lay at 7 µM.
Still for that read-out and setting: then `CSC(=O)C#CC(C)(C)N(C)CCc1ccccc1`, with 6 µM; and `CSC(=O)C#CC(C)(C)N(Cc1ccccc1)Cc1ccccc1`, with 7 µM.
Take `CN(C)C(=S)C#CC(C)(C)N1CCOCC1`: the half-maximal inhibitory concentration (IC50) in test [1] turned out to be 100 µM.
The same measure, in the same setting: in the case of `CSC(=O)C#CC(C)(C)N1CCCC1` it was 6.7 µM; in that of `CSC(C#CC(C)(C)N1CCOCC1)=[N+](C)C`, over 100 µM.
Take `CSC(=O)C#CC(C)(C)N(C)Cc1ccccc1`: the IC50 was found to be 1.4 µM in test [1] and 1.9 µM in test [2].
In test [1], `CSC(=O)C#CC(C)(C)N1CCCCC1` displayed an IC50 of 22 µM. That is a double-digit micromolar value.
